OXTR ag: human OXTR agonists, primary screen, fluorescence, CHO-OTR cells, Fluo-8 calcium. Oxytocin receptor (Homo sapiens), P30559. Fluo-8 calcium fluorescence; normalized: DMSO 0%, oxytocin 100%. activation, % at 3 µM. hit rate 0.32% among 320,000. AID 2435, 2010;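 active = activation above the mean of all tested compounds plus 3 SD, cutoff set per screening run, cut at about 20% in these data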;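 also: peak over basal fluorescence ratio from a 100 s FLIPR kinetic read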
OXTR potentiate: human OXTR potentiators, primary screen, fluorescence, CHO-OTR cells, Fluo-8 calcium; Oxytocin receptor (Homo sapiens), P30559; Fluo-8 calcium fluorescence, potentiator mode; 0% = oxytocin EC15, 100% = EC100; activation, % at 3 µM; hit rate 0.061% among 320,000; AID 2445, 2010;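 active = activation above that plate's cutoff, the mean activation of tested compounds plus 3 SD, cut at about 6.6% in these data, passing the limit was not always enough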
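System: human OTR in CHO cells / Also added: sub-maximal oxytocin, roughly EC15 / Control set: EC15 oxytocin low, 75 nM oxytocin high / Schedule: 6 min compound pre-incubation at room temperature, 100 s kinetic read / Compound: single-point 3.0 µM / Replication: singlicate / Technique: Fluo-8 calcium dye fluorescence / Read-out basis: % activation of max/min ratio relative to oxytocin controls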
zfTRPN1 agonist: zebrafish TRPN1 channel agonists, primary screen, cell-based, HEK293, calcium fluorescence | HEK293 zebrafish TRPN1-YFP, Fluo-8 calcium fluorescence; 100% = response to 87 µM carbachol | activation, % at 3 µM | transient receptor potential cation channel N1 (TRPN1/NompC), Danio rerio | hit rate 0.18% among 220,000;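 active = activation above its plate's cutoff, the mean activation of test wells on that plate plus 3 SD, cut at about 19% in these data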
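Material: zebrafish TRPN1-YFP in HEK293 cells. Doses: one dose of 3 µM, 0.3% DMSO. Incubation: dye 1 h 37 °C plus 30 min RT. Measured by: intracellular calcium fluorescence with Fluo-8.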
TRPML3 agonist: human TRPML3 channel agonists, primary screen, cell-based, HEK293 TRPML3-YFP, Fluo-8 calcium fluorescence, 3 µM. Mucolipin-3 (Homo sapiens), Q8TDD5. 100% = the carbachol control signal. activation, % at 3 µM. hit rate 0.29% among 220,000. AID 1448, 2008;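 active = activation above its plate's cutoff, the mean activation of the plate's test wells plus 3 SD, cut at about 12% in these data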
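Test system: TRPML3-YFP stable HEK293 cells. Doses: single point at 3 µM. Incubation: dye loading 1 h 37 °C then 30 min ambient, 125 s read. Signal: Fluo-8 calcium dye fluorescence, ex 470-495, em 515-575 nm. Measure: percent activation from peak-to-basal fluorescence ratio, scaled between DMSO and carbachol.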
CRFBP-R2 agonist: agonists of CRF-BP/CRF-R2 complex, primary screen, cell-based, HEK293, calcium dye fluorescence, uHTS; hit rate 0.46% among 350,000; CRF-binding protein / CRF receptor 2 complex (human); activation, % at 13.2 µM; calcium dye fluorescence (FLIPR); percent of saturating CRF peptide response;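 active = activation of at least 50%, plus an integration ratio under a set limit after plate pattern correction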
V1R ag counter: agonists of human V1a receptor, primary screen, counter-screen for OXTR agonist project, fluorescence, CHO-V1R cells | Fluo-8 calcium fluorescence, agonist mode; 0% DMSO, 100% 3 nM vasopressin | activation, % at 3 µM | hit rate 0.25% among 320,000;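 active = activation above the mean activation of all tested compounds plus 3 SD, per screening run, cut at about 20% in these data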;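 also: signal is peak over basal fluorescence ratio across a 100 second FLIPR read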
Target sequence (P37288 whole entry, looked up): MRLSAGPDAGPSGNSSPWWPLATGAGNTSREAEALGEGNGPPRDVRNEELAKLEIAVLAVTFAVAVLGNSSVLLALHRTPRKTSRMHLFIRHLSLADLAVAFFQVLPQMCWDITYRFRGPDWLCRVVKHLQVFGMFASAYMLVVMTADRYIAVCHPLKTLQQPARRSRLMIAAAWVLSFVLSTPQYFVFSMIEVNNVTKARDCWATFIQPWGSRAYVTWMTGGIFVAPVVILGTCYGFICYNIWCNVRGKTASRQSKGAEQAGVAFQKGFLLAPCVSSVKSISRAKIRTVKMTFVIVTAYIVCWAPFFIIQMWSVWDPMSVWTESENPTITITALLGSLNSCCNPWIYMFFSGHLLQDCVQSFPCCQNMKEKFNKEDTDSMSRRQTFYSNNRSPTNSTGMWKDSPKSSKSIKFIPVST
V1aR agonist cf: V1a receptor agonists, calcium signal, confirmation, Fluo-8 calcium fluorescence, CHO-V1R cells; shares compounds with V1R ag counter; agonist; activation, % at 3 µM; hit rate 20% among 180; AID 434964, 2010;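 active = average activation exceeds primary screen hit cutoff, cut at about 21% in these data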;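 also: peak over basal fluorescence ratio during a 100 s FLIPR read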
OXTR counter: human OXTR agonists, counter-screen for V1R agonist project, fluorescence, CHO-OTR cells, triplicate | shares compounds with V1R ag counter | hit rate 10% among 180 | Fluo-8 calcium fluorescence | activation, % at 3 µM;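 active = mean activation over three repeats above the cutoff from the earlier oxytocin receptor agonist screen, cut at about 20% in these data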;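 also: peak over minimum fluorescence ratio within a 100 second FLIPR read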
Each line names hits and unclear results; the compound was inactive in the other large screens (follow-up assays come after a bar, where shown). Rows were chosen to be rich in hits. Some 0.85% of all compounds tested hit in one or more screens of this group.

Cc1ccc(C(=O)NNC(=O)c2cccc(C)c2)cc1	none
COc1ccc(C(=O)NNC(=S)NC(=O)c2cccnc2)cc1	none
O=C(Nc1ccc2nc3n(c(=O)c2c1)CCCC3)c1cncc(Br)c1	none (no result: zfTRPN1 agonist, TRPML3 agonist)
O=C(N/N=C/c1sc(=O)[nH]c1-[n+]1ccc2ccccc2c1)c1ccccc1[O-]	V1R ag counter 27 (no result: zfTRPN1 agonist, TRPML3 agonist) | V1aR agonist cf inactive | OXTR counter inactive
CCCCN(C)CCNC(=O)CCn1nc(-c2ccc(Cl)cc2)ccc1=O	none (no result: zfTRPN1 agonist, TRPML3 agonist)
CC(=O)Nc1ccc(N=Cc2c(O)c(C(=O)Nc3ccccc3)cc3ccccc23)cc1	CRFBP-R2 agonist 115, V1R ag counter 38 | V1aR agonist cf 193 | OXTR counter 169
CSc1nnc(N2C(=O)C(O)=C(C(=O)c3ccco3)C2c2cccc(Cl)c2)s1 (configuration not stated)	V1R ag counter 45 (no result: zfTRPN1 agonist, TRPML3 agonist) | V1aR agonist cf inactive | OXTR counter inactive
CCCn1c(SCC(=O)Nc2ccccc2Cl)nc(O)cc1=O	none (no result: OXTR ag, OXTR potentiate, zfTRPN1 agonist, TRPML3 agonist, V1R ag counter)
CCCOc1ccc(-c2c(C(=O)N/N=C/c3ccc(OC)cc3)nnn2-c2nonc2N)cc1	none
COc1ccc(C(=O)O)cc1S(=O)(=O)N(CCc1ccccc1)Cc1ccccc1	V1R ag counter 25 | V1aR agonist cf inactive | OXTR counter inactive
O=C(NCc1ccccc1Br)c1cccc2c1C(=O)c1ccc(-c3ccc(OC(F)(F)F)cc3)cc1S2(=O)=O	none (no result: zfTRPN1 agonist, TRPML3 agonist)
CSc1nnc(N2C(=O)C(O)=C(C(=O)c3ccco3)C2c2ccc(F)cc2)s1 (configuration not stated)	V1R ag counter 33 (no result: zfTRPN1 agonist, TRPML3 agonist) | V1aR agonist cf inactive | OXTR counter inactive
O=C(O)c1ccccc1C1=Nc2ccc(O)cc2Oc2cc(O)ccc21	CRFBP-R2 agonist 107, V1R ag counter 23 | V1aR agonist cf 27 | OXTR counter 20
Nc1c(C(=O)NCc2ccc3c(c2)OCO3)nnn1Cc1ccc(Br)cc1	V1R ag counter 37 | V1aR agonist cf inactive | OXTR counter 23
COc1ccc(/C=C2/C(=O)C(C)(C(C)C)CCC2C)cc1 (configuration not stated)	V1R ag counter 20 (no result: zfTRPN1 agonist, TRPML3 agonist) | V1aR agonist cf inactive | OXTR counter inactive
CCN(CC)C(=O)C1=C(C)N(Cc2ccccc2)C(=O)C(CC(=O)NCc2cccs2)C1 (configuration not stated)	none (no result: OXTR ag, OXTR potentiate, zfTRPN1 agonist, TRPML3 agonist, V1R ag counter)
O=C(N/N=C/c1sc(=O)[nH]c1-[n+]1ccccc1)c1ccccc1[O-]	none
CCOc1ccc(NS(=O)(=O)c2ccc(C(=O)N(C)CC(=O)Nc3ccc(OC)cc3)cc2)cc1	none (no result: zfTRPN1 agonist, TRPML3 agonist)
CC[N+]1=C(C)C(C)(C)c2cc(C)ccc21	V1R ag counter 23 | V1aR agonist cf inactive | OXTR counter inactive
O=C(Nc1nnc(-c2ccc3c(c2)CCCC3)o1)c1ccccc1	V1R ag counter 34 | V1aR agonist cf inactive | OXTR counter inactive
CC(=O)Nc1ccc(N=Cc2c(O)c3ccccc3oc2=O)cc1	none (no result: OXTR ag, OXTR potentiate, zfTRPN1 agonist, TRPML3 agonist, V1R ag counter)
CCOC(=O)Nc1ccc(C(=O)c2ccncc2)cc1	V1R ag counter 20 (no result: zfTRPN1 agonist, TRPML3 agonist) | V1aR agonist cf inactive | OXTR counter inactive
CCCN1CCN(C(=O)CS(=O)(=O)Cc2nc(-c3cccc(OC)c3)oc2C)CC1	none (no result: zfTRPN1 agonist, TRPML3 agonist)
Cc1cccc(NC(=O)c2cc(S(=O)(=O)N3CCCCC3)ccc2Cl)n1	none (no result: OXTR ag, OXTR potentiate, zfTRPN1 agonist, TRPML3 agonist, V1R ag counter)
COc1ccc2nc(NC(=O)Cc3ccc(OC)c(S(=O)(=O)N4CCOCC4)c3)sc2c1	V1R ag counter 23 | V1aR agonist cf inactive | OXTR counter inactive
COC(=O)CN(c1nc(C)cc(OC)n1)S(=O)(=O)c1ccccc1	none (no result: OXTR ag, OXTR potentiate, V1R ag counter)
O=Cc1ccc(-c2ccccc2C(=O)O)o1	none
N#Cc1ccc(-c2nc3ccc(Br)cc3c(=O)n2O)cc1	none (no result: zfTRPN1 agonist, TRPML3 agonist)
CCC[C@@H]1C[C@@H](C(=O)N[C@@H](C2O[C@H](SC)[C@H](O)[C@@H](O)[C@H]2O)[C@H](C)Cl)N(C)C1 (some centres not stated)	V1R ag counter 43 | V1aR agonist cf inactive | OXTR counter inactive
O=C(CN1CCOCC1)Nc1ccc2c(c1)CCC2	none
CCCn1c(SCC(=O)Nc2cccc(F)c2)nc(O)cc1=O	V1R ag counter 26 (no result: zfTRPN1 agonist, TRPML3 agonist) | V1aR agonist cf inactive | OXTR counter inactive
CCSc1nnc(N2C(=O)C(O)=C(C(=O)c3ccco3)C2c2cccc(OC)c2)s1 (configuration not stated)	V1R ag counter 31 (no result: zfTRPN1 agonist, TRPML3 agonist) | V1aR agonist cf inactive | OXTR counter inactive
CCC1CCCCN1CCCNC(=O)c1ccc(N2CCOCC2)c(NS(=O)(=O)c2ccc(OC)cc2)c1 (configuration not stated)	V1R ag counter 21 | V1aR agonist cf inactive | OXTR counter inactive
COc1cccc(C(=O)Oc2cc(N)n(S(=O)(=O)c3ccc(C)cc3)n2)c1OC	V1R ag counter 28 | V1aR agonist cf inactive | OXTR counter inactive
CC(=O)c1c(C)[nH]c(C(=O)C(C)Sc2nnc(NC3CC3)s2)c1C (configuration not stated)	none (no result: zfTRPN1 agonist, TRPML3 agonist)
COc1ccc(NS(=O)(=O)c2cccc(C(=O)N/N=C/c3cn(-c4ccccc4)nc3-c3ccccc3)c2)cc1	none
COC(=O)C(NC(=O)c1ccccc1Cl)(Nc1ncc(S(=O)(=O)c2ccc([N+](=O)[O-])cc2)s1)C(F)(F)F (configuration not stated)	V1R ag counter 28 | V1aR agonist cf inactive | OXTR counter inactive
Cc1ccccc1OCC(=O)NNC(=O)C1CC(=O)N(c2ccc3c(c2)OCCO3)C1 (configuration not stated)	none (no result: zfTRPN1 agonist, TRPML3 agonist)
COc1cccc(N2CCN(c3ccc(S(=O)(=O)N4CCN(C)CC4)cc3[N+](=O)[O-])CC2)c1	V1R ag counter 21 (no result: zfTRPN1 agonist, TRPML3 agonist) | V1aR agonist cf inactive | OXTR counter inactive

Screens from PubChem BioAssay.
